Holding throughout (format): functional, cell-based
The subject of one test is NCI-H460. The experiment in a line: Cytotoxicity against human NCI-H460 cells after 48 hrs by MTT assay. The settings on record: NCI-H460, 48 h. In a few lines: (§1)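 Cells in exponential growth were trypsinised, centrifuged at 180 × g for 3 min, resuspended at 5 × 10^4 cells/ml and seeded. After 48 h drug exposure, MTT (1 mg/mL) added for 4 h. Formazan dissolved in DMSO, OD read at 570 nm. Each dose run in triplicate. IC50 derived from mean OD and reported as the mean of three independent assays.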
(Formazan colour is commonly taken as a measure of viable cells.)

The subject of another test is MCF7. The experiment in a line: Cytotoxicity against human MCF7 cells after 48 hrs by MTT assay. The settings on record: MCF7, 48 h. The essentials:
as §1

For the next test, the system named is HepG2. The experiment in a line: Cytotoxicity against human HepG2 cells after 48 hrs by MTT assay. The settings on record: HepG2, 48 h. The essentials: as §1

For orientation: IC50 means the concentration needed to halve the response being measured.

As for `O=C(CN1CCCC1)Nc1ccc2c(c1)C(=O)c1cccc3ccnc-2c13`, the IC50 was 2.09 µM in the test with NCI-H460, 11.8 µM in the test with MCF7 and 8.14 µM in the test on HepG2.
Regarding `CN(C)CCNCCC(=O)Nc1ccc2c(c1)C(=O)c1cccc3ccnc-2c13`, the IC50 in the test on NCI-H460 was found to be 30.3 µM; in the test with MCF7, 28.1 µM; in the test on HepG2 it was 21 µM.
Take `O=C1c2ccccc2-c2nccc3cccc1c23`: the IC50 in the test with MCF7 and with HepG2 was greater than 100 µM each time.
As for `CN(C)CCCC(=O)Nc1ccc2c(c1)C(=O)c1cccc3ccnc-2c13`, the IC50 in the test with NCI-H460 came to 19.3 µM; in the test with MCF7, 11.5 µM; with HepG2, 29.8 µM.
On the same counts, the results for `CN(C)CC(=O)Nc1ccc2c(c1)C(=O)c1cccc3ccnc-2c13` are 9.22 µM, 17.5 µM and 9.69 µM.
As for `O=C(CCNCCO)Nc1ccc2c(c1)C(=O)c1cccc3ccnc-2c13`, the results for the IC50 with NCI-H460, with MCF7 and with HepG2 were 2.36 µM, 4.3 µM and 3.88 µM, respectively.
Take `CN(C)CCC(=O)Nc1ccc2c(c1)C(=O)c1cccc3ccnc-2c13`: the values for the IC50 in the test with NCI-H460, in the test with MCF7 and in the test on HepG2 were 6.71 µM, 9.11 µM and 7.74 µM, respectively.
On the same counts, the results for `Nc1ccc2c(c1)C(=O)c1cccc3ccnc-2c13` are 35.5 µM, 20.4 µM and 19.7 µM.
Turning to `CCN(CC)CCC(=O)Nc1ccc2c(c1)C(=O)c1cccc3ccnc-2c13`, the IC50 in the test with NCI-H460 is 4.99 µM; in the test on MCF7, 12.7 µM; in the test with HepG2, 12.1 µM.
In the case of `O=C(CCCN1CCCC1)Nc1ccc2c(c1)C(=O)c1cccc3ccnc-2c13`, the IC50 with NCI-H460 is 9.08 µM; in the test on MCF7, 27.4 µM; in the test with HepG2, 12.9 µM.
On the same counts, the results for `O=C(CCN1CCCCC1)Nc1ccc2c(c1)C(=O)c1cccc3ccnc-2c13` are 4.23 µM, 5.07 µM and 6.36 µM.
As to `O=C(CCN1CCCC1)Nc1ccc2c(c1)C(=O)c1cccc3ccnc-2c13`, the figures for the IC50 with NCI-H460, in the test on MCF7 and with HepG2 were 16.7 µM, 7.96 µM and 8.18 µM, respectively.

For the origin of these results see ChEMBL document CHEMBL1156677, “Oxoisoaporphine alkaloid derivatives: synthesis, DNA binding affinity and cytotoxicity” (Eur J Med Chem, 2008).
